Laboratory results reported in ChEMBL document CHEMBL4392855, “Scaffold hopping of fused piperidine-type NK3 receptor antagonists to reduce environmental impact” (Bioorg Med Chem, 2019).

Columns and labels:
Neuromedin-K receptor [1] = biological target: T1, Neuromedin-K receptor (Homo sapiens, UniProt P29371); assay: Antagonistic activity against NK3R (unknown origin) expressed in CHO cells assessed as inhibition of NKB-induced intracellular calcium flux by Calcium 4 assay; format: functional, cell-based
T1 sequence (P29371 whole entry): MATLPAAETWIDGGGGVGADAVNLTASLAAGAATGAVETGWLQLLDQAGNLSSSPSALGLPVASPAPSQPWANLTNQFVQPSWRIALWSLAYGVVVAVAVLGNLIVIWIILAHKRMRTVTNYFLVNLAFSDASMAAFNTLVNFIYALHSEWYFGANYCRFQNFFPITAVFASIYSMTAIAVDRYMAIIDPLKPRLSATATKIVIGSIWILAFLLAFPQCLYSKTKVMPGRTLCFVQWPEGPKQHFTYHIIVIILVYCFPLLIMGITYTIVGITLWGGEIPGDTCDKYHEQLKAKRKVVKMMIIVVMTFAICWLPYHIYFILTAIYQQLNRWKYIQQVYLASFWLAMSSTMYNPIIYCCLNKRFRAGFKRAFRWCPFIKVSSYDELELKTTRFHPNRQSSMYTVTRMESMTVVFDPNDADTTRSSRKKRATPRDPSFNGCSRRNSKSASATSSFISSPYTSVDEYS

[2] = Stability in pH 7.4 phosphate buffer assessed as compound degradation at 30 uM by HPLC analysis; format: physicochemical; details: pH 7.4, 30 µM
[3] = Stability in pH 10 carbonate buffer assessed as compound degradation at 30 uM by HPLC analysis; format: physicochemical; details: pH 10, 30 µM
[4] = Stability in rat serum assessed as compound degradation at 50 uM by HPLC analysis; format: ADME, cell-free
[5] = Stability in pH 4 acetate buffer assessed as compound degradation at 30 uM by HPLC analysis; format: physicochemical; details: pH 4, 30 µM
[6] = Photo-stability in 50 mM pH 7.4 phosphate buffer assessed as compound degradation at 30 uM under UV-light irradiation by HPLC analysis; format: physicochemical; details: pH 7.4, 30 µM
In short: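 Compound at 30 μM in 50 mM phosphate buffer pH 7.4/EtOH 70:30 (0.1% DMSO) was exposed to a mercury xenon lamp (1500 W/m^2). Aliquots sampled at intervals were diluted 1:1 with MeCN and run on HPLC with 254 nm detection. Ratios were calculated from calibration curves.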

Neuromedin-K receptor [7] = biological target: T1, Neuromedin-K receptor; assay: Antagonistic activity against NK3R (unknown origin) expressed in CHO cells assessed as inhibition of NKB-induced intracellular calcium flux under UV-light irradiation by Calcium 4 assay; format: functional, cell-based
[8] = Photo-stability in 50 mM pH 7.4 phosphate buffer assessed as compound degradation at 30 uM exposed to xenon lamp irrational (> 325 nm) by HPLC analysis; format: physicochemical; details: pH 7.4, 30 µM
In short: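 Compound at 30 μM in 50 mM phosphate buffer pH 7.4/EtOH 70:30 (0.1% DMSO) was irradiated with a xenon arc lamp (900 W/m^2), with filters cutting wavelengths below 325 nm. Aliquots taken at intervals were diluted with MeCN and analysed by HPLC with 254 nm UV detection. Remaining amounts were taken from calibration curves.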

| SMILES | IC50 (Neuromedin-K receptor [1]) | Stability [2] | Stability [3] | Stability [4] | Stability [5] | Stability [6] | IC50 (Neuromedin-K receptor [7]) | Stability [8] |
| --- | --- | --- | --- | --- | --- | --- | --- | --- |
| C[C@@H]1c2noc(-c3ccc4ccccc4n3)c2CCN1C(=O)c1ccc(F)cc1 | 11.8 µM | Stable | Stable | Stable | Stable |  |  |  |
| C[C@H]1c2noc(-c3ccc4ccccc4n3)c2CCN1C(=O)c1ccc(F)cc1 | 13.7 µM | Stable | Stable | Stable | Stable |  |  |  |
| C[C@@H]1c2nnc(-c3ccc4ccccc4n3)n2CCN1C(=O)c1ccc(F)cc1 | 0.26 µM | Stable | Stable | Stable | Stable | Stable |  |  |
| CC1c2onc(-c3ccc4ccccc4n3)c2CCN1C(=O)c1ccc(F)cc1 (stereo unspecified) | 8.2 µM | Stable | Stable | Stable | Stable | Stable |  |  |
| CC1c2nnn(-c3ccc4ccccc4n3)c2CCN1C(=O)c1ccc(F)cc1 (stereo unspecified) | 4.1 µM | Stable | Stable | Stable | Stable | Stable |  |  |
| CC1c2noc(-c3ccc4ccccc4n3)c2CCN1C(=O)c1ccc(F)cc1 (stereo unspecified) | 10.3 µM | Stable | Stable | Stable | Stable | Unstable | > 100 µM | Unstable |
